From ChEMBL document CHEMBL4414577, “Discovery of Pyrrolo[2,3-b]pyridine (1,7-Dideazapurine) Nucleoside Analogues as Anti-Trypanosoma cruzi Agents” (J Med Chem, 2019)
pEC50: −log10 of the molar value.

Legend:
[1] = Drug metabolism in mouse liver microsomes assessed as UGT-mediated metabolism by measuring compound remaining at 5 uM incubated for 15 mins in presence of UDPGA by UPLC-MS analysis; format: ADME; conditions: read-out: Stability
In short: (§1)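 Compound incubated with male mouse, rat, dog or pooled human S9 fractions, with NADPH (phase I) or […], sampled at 0, 15, 30 and 60 min. Read-out is percent parent remaining. Two independent experiments of two biological replicates; diclofenac and fluconazole used as assay controls.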

[2] = Drug metabolism in dog liver microsomes assessed as UGT-mediated metabolism by measuring compound remaining at 5 uM incubated for 30 mins in presence of UDPGA by UPLC-MS analysis; format: ADME, Canis lupus familiaris; conditions: read-out: Stability; in short: as §1
[3] = molecular target: T1, UDP-glucuronosyltransferases (UGTs) (Homo sapiens, UniProt O60656+O75310+O75795+P06133+P0DTE4+P0DTE5+P16662+P19224+P22309+P22310+P35503+P35504+P36537+P54855+Q6UWM9+Q9BY64+Q9HAW7+Q9HAW8+Q9HAW9); experiment: Drug metabolism in human liver S9 fraction assessed as UGT-mediated metabolism by measuring compound remaining at 5 uM measured immediately in presence of UDPGA by UPLC-MS analysis; format: ADME, subcellular; conditions: read-out: Stability; in short: as §1
[4] = Drug metabolism in dog liver microsomes assessed as UGT-mediated metabolism by measuring compound remaining at 5 uM incubated for 60 mins in presence of UDPGA by UPLC-MS analysis; format: ADME, Canis lupus familiaris; conditions: read-out: Stability; in short: as §1
[5] = Drug metabolism in rat liver microsomes assessed as UGT-mediated metabolism by measuring compound remaining at 5 uM incubated for 60 mins in presence of UDPGA by UPLC-MS analysis; format: ADME; conditions: read-out: Stability; in short: as §1
[6] = molecular target: T1, UDP-glucuronosyltransferases (UGTs); experiment: Drug metabolism in human liver S9 fraction assessed as UGT-mediated metabolism by measuring compound remaining at 5 uM incubated for 15 mins in presence of UDPGA by UPLC-MS analysis; format: ADME, subcellular; conditions: read-out: Stability; in short: as §1
Trypanosoma cruzi = experiment: Antitrypanosomal activity against Trypanosoma cruzi Tulahuen CL2 amastigotes infected in human MRC5 SV2 cells incubated for 7 days by chlorophenol red beta-D-galactopyranoside substrate based spectrophotometric assay; format: functional, organism-based; conditions: Tulahuen CL2, MRC-5 SV2, 168 h
In short: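 Intracellular amastigotes of β-galactosidase-expressing Tulahuen strain grown in MRC-5 fibroblast host cells. EC50 in μM given as mean and SEM of two or three independent experiments; some values come from a single determination.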

Cytochrome P450 = Cytochrome P450 (Homo sapiens, UniProt P04798+P05177+P05181+P08684+P10632+P10635+P11509+P11712+P13584+P20813+P20815+P20853+P24462+P24903+P33260+P33261+P51589+P78329+P98187+Q02928+Q08477+Q16678+Q16696+Q5TCH4+Q6VVX0+Q7Z449+Q8TAV3+Q96SQ9+Q9HB55); experiment: Drug metabolism in human liver S9 fraction assessed as CYP450-mediated metabolism by measuring parent compound remaining at 5 uM measured immediately in presence of NADPH by UPLC-MS analysis; format: ADME, subcellular; conditions: read-out: Stability; in short: as §1
[7] = Drug metabolism in dog liver microsomes assessed as UGT-mediated metabolism by measuring compound remaining at 5 uM measured immediately in presence of UDPGA by UPLC-MS analysis; format: ADME, Canis lupus familiaris; conditions: read-out: Stability; in short: as §1
[8] = Drug metabolism in rat liver microsomes assessed as UGT-mediated metabolism by measuring compound remaining at 5 uM incubated for 15 mins in presence of UDPGA by UPLC-MS analysis; format: ADME; conditions: read-out: Stability; in short: as §1

Compound: Nc1ccnc2c1c(I)cn2[C@@H]1O[C@H](CO)[C@@H](O)[C@H]1O
- remaining at 0.25 h, 5 µM [1]: 102%
- remaining at 0.5 h, 5 µM [2]: 94%
- remaining at 0 min, 5 µM [3]: 100%
- remaining at 1 h, 5 µM [4]: 84%
- remaining at 1 h, 5 µM [5]: 94%
- remaining at 0.25 h, 5 µM [6]: 99%
- pEC50 (Trypanosoma cruzi): 7.40
- remaining at 0 min, 5 µM (Cytochrome P450): 100%
- remaining at 0 min, 5 µM [7]: 100%
- remaining at 0.25 h, 5 µM [8]: 97%
